Experimental data reported in article PMC5806153 (The Journal of pediatrics, 2018).
Where “and” joins values, the source holds several entries; their conditions need not be identical. Equal values may be shown once. Read-outs that look alike come from different tables or passages of the source.

Tests used:
Safety and tolerability = assay type: in vivo, human
[1] = historical nonobese peers, mean ± SD, ref Ward et al.[22], cited from earlier work
[2] = assay type: in vivo, human; conditions: for half-life / Cmax / AUC(0-t) / AUC(0-inf): human, plasma; for AUC(0-t): Uncorrected AUC0-last; for AUC(0-t) / AUC(0-inf) / % AUC0-∞ extrapolated from AUC0-last / AUC0-∞ corrected for TBW-normalized dose / CL/F normalized to TBW / Cmax corrected for LBW-normalized dose / Cmax corrected for TBW-normalized dose / Vd/F normalized to TBW: mean ± SD; for AUC(0-inf): Uncorrected AUC0-∞; for tlag: median (range)
Method in brief: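 Fasted obese children 6–17 y, CYP2C19-genotyped (*2, *3, *4, *17; classed EM/IM/PM), received a single oral dose of ~1.2 mg/kg LBW. Catheter blood was drawn predose, half-hourly 0.5–4 h, and at 6 and 8 h, plus 12 h for PMs. Parent and sulfone metabolite were measured by validated LC-MS/MS in duplicate, using the mean. Noncompartmental analysis: λz from ≥3 terminal points, linear trapezoidal AUC, AUCinf = AUClast + CT/λz; Cmax and AUC corrected to 1 mg/kg TBW or LBW dose.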

[3] = both, oral, obese, age 6–11 y (n = 18)
[4] = both, oral, obese, age 12–17 y (n = 21)
[5] = non-PMs, Morbidly obese (BMI >99%), mean (SD)
[6] = non-PMs, obesity status Obese (BMI ≥95%), mean (SD)
[7] = obese non-PMs, ALT High (>Q3), mean (SD)
[8] = obese non-PMs, ALT Low (<Q1), mean (SD)
[9] = obese non-PMs, AST High (>Q3), mean (SD)
[10] = obese non-PMs, AST Low (<Q1), mean (SD)
[11] = obese non-PMs, Female, mean (SD)
[12] = obese non-PMs, Waist:hip ratio High (>Q3), mean (SD)
[13] = obese non-PMs, Waist:hip ratio Low (<Q1), mean (SD)
[14] = obese, 2C19 genotype EM, mean (SD)
[15] = obese, 2C19 genotype IM, mean (SD)
[16] = obese, age 6–11 y, non-PMs, mean, SD

half-life ([2]; both, im, t1/2, obese, 2C19 genotype IM, mean (SD)): 63 min
Cmax ([2]; both, oral): 4100 ± 1180 ng/mL
AUC(0-t) [2, 3]: 6170 ± 2170 ng·h/mL
AUC(0-t) [2, 4]: 7470 ± 2800 ng·h/mL
AUC(0-inf) [2, 3]: 6260 ± 2260 ng·h/mL
AUC(0-inf) [2, 4]: 7690 ± 3450 ng·h/mL
half-life ([2]; both, oral, t1/2, non-PMs, Morbidly obese (BMI >99%), mean (SD)): 61.8 min
half-life ([2]; both, oral, t1/2, non-PMs, obesity status Obese (BMI ≥95%), mean (SD)): 58.2 min
half-life ([2]; both, oral, t1/2, obese, 2C19 genotype EM, mean (SD)): 57 min
half-life ([2]; both, oral, t1/2, obese, age 12–17 y, mean, SD): 64.8 ± 15.6 min
Cmax ([2]; both, po): 4270 ± 1430 ng/mL
half-life ([2]; female, oral, t1/2, obese non-PMs, mean (SD)): 61.8 min
half-life ([2]; male, oral, t1/2, obese non-PMs, mean (SD)): 57 min
AUC0-∞ corrected for LBW-normalized dose [2, 5]: 6.17 (1.89) mcg*h/mL/1 mg/kg LBW
CL/F normalized by LBW [2, 5]: 0.18 (0.06) L/h/kg LBW
Vd/F normalized by LBW [2, 5]: 0.25 (0.05) L/kg LBW
AUC0-∞ corrected for LBW-normalized dose [2, 6]: 6.36 (2.97) mcg*h/mL/1 mg/kg LBW
CL/F normalized by LBW [2, 6]: 0.20 (0.11) L/h/kg LBW
Vd/F normalized by LBW [2, 6]: 0.25 (0.09) L/kg LBW
Vd/F normalized by LBW ([2]; obese non-PMs, Female (n = 18), mean (SD)): 0.28 (0.08) L/kg LBW
Vd/F normalized by LBW ([2]; obese non-PMs, Female (n = 18), mean (SD), listed as Pantoprazole): 0.28 [0.08] L/kg LBW
AUC0-∞ corrected for LBW-normalized dose [2, 11]: 6.03 (3.20) mcg*h/mL/1 mg/kg LBW
CL/F normalized by LBW [2, 11]: 0.21 (0.11) L/h/kg LBW
Vd/F normalized by LBW ([2]; obese non-PMs, Male (n = 17), mean (SD)): 0.22 (0.06) L/kg LBW
Vd/F normalized by LBW ([2]; obese non-PMs, Male (n = 17), mean (SD), listed as Pantoprazole): 0.22 [0.06] L/kg LBW
AUC0-∞ corrected for LBW-normalized dose ([2]; obese non-PMs, Male, mean (SD)): 6.57 (1.88) mcg*h/mL/1 mg/kg LBW
CL/F normalized by LBW ([2]; obese non-PMs, Male, mean (SD)): 0.17 (0.06) L/h/kg LBW
AUC0-∞ corrected for LBW-normalized dose [2, 12]: 6.63 (3.57) mcg*h/mL/1 mg/kg LBW
CL/F normalized by LBW [2, 12]: 0.20 (0.13) L/h/kg LBW
Vd/F normalized by LBW [2, 12]: 0.24 (0.09) L/kg LBW
AUC0-∞ corrected for LBW-normalized dose [2, 13]: 5.76 (2.31) mcg*h/mL/1 mg/kg LBW
CL/F normalized by LBW [2, 13]: 0.20 (0.09) L/h/kg LBW
Vd/F normalized by LBW [2, 13]: 0.28 (0.08) L/kg LBW
AUC0-∞ corrected for LBW-normalized dose [2, 14]: 5.09 (1.81) mcg*h/mL/1 mg/kg LBW
CL/F normalized by LBW [2, 14]: 0.23 (0.10) L/h/kg LBW
Vd/F normalized by LBW [2, 14]: 0.29 (0.07) L/kg LBW
AUC0-∞ corrected for LBW-normalized dose [2, 15]: 7.90 (2.72) mcg*h/mL/1 mg/kg LBW
CL/F normalized by LBW [2, 15]: 0.14 (0.05) L/h/kg LBW
Vd/F normalized by LBW [2, 15]: 0.20 (0.04) L/kg LBW
tlag ([2]; obese, age 6–11 y (n = 18), single oral dose): 1.5 (1.0–3) h
% AUC0-∞ extrapolated from AUC0-last ([2]; obese, age 6–11 y (n = 18)): 1.2 ± 1.6%
AUC0-∞ corrected for TBW-normalized dose ([2]; obese, age 6–11 y (n = 18)): 8.87 ± 4.00 mcg*h/mL/1 mg/kg TBW
CL/F normalized to TBW ([2]; obese, age 6–11 y (n = 18)): 0.14 ± 0.07 L/h/kg TBW
Cmax corrected for LBW-normalized dose ([2]; obese, age 6–11 y (n = 18)): 3.87 ± 1.39 mcg/mL/1 mg/kg LBW
Cmax corrected for TBW-normalized dose ([2]; obese, age 6–11 y (n = 18)): 5.99 ± 2.13 mcg/mL/1 mg/kg TBW
Vd/F normalized to TBW ([2]; obese, age 6–11 y (n = 18)): 0.16 ± 0.05 L/kg TBW
% AUC0-∞ extrapolated from AUC0-last ([2]; obese, age 12–17 y (n = 21)): 2.5 ± 3.3%
AUC0-∞ corrected for TBW-normalized dose ([2]; obese, age 12–17 y (n = 21)): 11.56 ± 4.81 mcg*h/mL/1 mg/kg TBW
CL/F normalized to TBW ([2]; obese, age 12–17 y (n = 21)): 0.10 ± 0.04 L/h/kg TBW
Cmax corrected for LBW-normalized dose ([2]; obese, age 12–17 y (n = 21)): 3.7 ± 0.99 mcg/mL/1 mg/kg LBW
Cmax corrected for TBW-normalized dose ([2]; obese, age 12–17 y (n = 21)): 6.23 ± 1.73 mcg/mL/1 mg/kg TBW
Vd/F normalized to TBW ([2]; obese, age 12–17 y (n = 21)): 0.14 ± 0.04 L/kg TBW
tlag ([2]; obese, age 12–17 y (n = 21)): 2.0 (1.0–8.0) h
AUC0-∞, PM relative to all the non-PMs ([2]; only CYP2C19 PM vs non-PMs, higher): greater than 2 fold
Compound: COc1ccnc(C[S+]([O-])c2nc3ccc(OC(F)F)cc3[nH]2)c1OC (stereo not drawn) [pantoprazole]
Study participants with AEs (Safety and tolerability; 7 of the 41 study participants, nine AEs, single oral dose): 17%
Serious AEs (Safety and tolerability; 41 participants, single oral dose, follow-up day 10–13): No serious AEs
Severity of AEs (Safety and tolerability; all AEs): mild
AEs considered related to study drug (Safety and tolerability; two AEs (headache and hiccups)): 5%
AUC0-∞ corrected for TBW-normalized dose ([1]; age 6–11 y (n = 13)): 3.1 ± 1.4 mcg*h/mL/1 mg/kg TBW
CL/F normalized to TBW ([1]; age 6–11 y (n = 13)): 0.40 ± 0.22 L/h/kg TBW
Cmax corrected for TBW-normalized dose ([1]; age 6–11 y (n = 13)): 2.1 ± 1.1 mcg/mL/1 mg/kg TBW
Uncorrected AUC0-∞ ([1]; age 6–11 y (n = 13)): 3800 ± 1800 ng·h/mL
Vd/F normalized to TBW ([1]; age 6–11 y (n = 13)): 0.40 ± 0.27 L/kg TBW
t1/2 ([1]; age 6–11 y (n = 13)): 42 ± 12 min
AUC0-∞ corrected for TBW-normalized dose ([1]; age 12–17 y (n = 11)): 6.9 ± 3.4 mcg*h/mL/1 mg/kg TBW
CL/F normalized to TBW ([1]; age 12–17 y (n = 11)): 0.18 ± 0.08 L/h/kg TBW
Cmax corrected for TBW-normalized dose ([1]; age 12–17 y (n = 11)): 3.7 ± 1.8 mcg/mL/1 mg/kg TBW
Uncorrected AUC0-∞ ([1]; age 12–17 y (n = 11)): 4300 ± 3100 ng·h/mL
Uncorrected Cmax ([1]; age 12–17 y (n = 11)): 2200 ± 1400 ng/mL
Vd/F normalized to TBW ([1]; age 12–17 y (n = 11)): 0.21 ± 0.06 L/kg TBW
t1/2 ([1]; age 12–17 y (n = 11)): 54 ± 18 min
half-life ([2]; both, oral, t1/2, obese non-PMs, ALT High (>Q3), mean (SD)): 57.6 min
half-life ([2]; both, oral, t1/2, obese non-PMs, ALT Low (<Q1), mean (SD)): 58.2 min
half-life ([2]; both, oral, t1/2, obese non-PMs, AST High (>Q3), mean (SD)): 51 min
half-life ([2]; both, oral, t1/2, obese non-PMs, AST Low (<Q1), mean (SD)): 63.6 min
AUC0-∞ corrected for LBW-normalized dose [2, 7]: 6.12 (2.08) mcg*h/mL/1 mg/kg LBW
CL/F normalized by LBW [2, 7]: 0.18 (0.07) L/h/kg LBW
Vd/F normalized by LBW [2, 7]: 0.25 (0.09) L/kg LBW
AUC0-∞ corrected for LBW-normalized dose [2, 8]: 5.75 (1.97) mcg*h/mL/1 mg/kg LBW
CL/F normalized by LBW [2, 8]: 0.19 (0.06) L/h/kg LBW
Vd/F normalized by LBW [2, 8]: 0.25 (0.04) L/kg LBW
AUC0-∞ corrected for LBW-normalized dose [2, 9]: 5.66 (1.40) mcg*h/mL/1 mg/kg LBW
CL/F normalized by LBW [2, 9]: 0.19 (0.06) L/h/kg LBW
Vd/F normalized by LBW [2, 9]: 0.23 (0.05) L/kg LBW
AUC0-∞ corrected for LBW-normalized dose [2, 10]: 6.04 (1.97) mcg*h/mL/1 mg/kg LBW
CL/F normalized by LBW [2, 10]: 0.19 (0.09) L/h/kg LBW
Vd/F normalized by LBW [2, 10]: 0.27 (0.06) L/kg LBW
AUC0-∞ corrected for LBW-normalized dose [2, 16]: 5.73 ± 2.48 mcg*h/mL/1 mg/kg LBW and 5.73 (2.48) mcg*h/mL/1 mg/kg LBW
CL/F normalized to LBW [2, 16]: 0.21 ± 0.11 L/h/kg LBW and 0.21 (0.11) L/h/kg LBW
Vd/F normalized to LBW [2, 16]: 0.25 ± 0.09 L/kg LBW and 0.25 (0.09) L/kg LBW
AUC0-∞ corrected for LBW-normalized dose ([2]; obese, age 12–17 y, mean, SD): 6.82 ± 2.70 mcg*h/mL/1 mg/kg LBW and 6.82 (2.70) mcg*h/mL/1 mg/kg LBW
CL/F normalized to LBW ([2]; obese, age 12–17 y, mean, SD): 0.17 ± 0.06 L/h/kg LBW and 0.17 (0.06) L/h/kg LBW
Vd/F normalized to LBW ([2]; obese, age 12–17 y, mean, SD): 0.25 ± 0.07 L/kg LBW and 0.25 (0.07) L/kg LBW
